Laboratory results reported in ChEMBL document CHEMBL4393681, “The identification of naturally occurring labdane diterpenoid calcaratarin D as a potential anti-inflammatory agent” (Eur J Med Chem, 2019).
Calls of active or inactive are those of the source. No cut-off for these calls is given here.

Legend:
[1] = test system: RAW264.7; assay: Inhibition of LPS-stimulated SAPK/JNK phosphorylation in mouse RAW264.7 cells at 5 to 20 uM pretreated for 1 hr followed by LPS stimulation and measured after 4 hrs by Western blot analysis; type: cell-based
Procedure, shortened: (§1)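 RAW264.7 cells received compound (5–20 µM) or vehicle with LPS 25 ng/mL for 4 h. Phospho-ERK1/2, SAPK/JNK, p38 and Akt were immunoblotted against a GAPDH loading control. Akt phosphorylation was quantified by band intensity, mean ± SEM, n = 4, versus 0.02% DMSO cells.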

[2] = biological target: MAP kinase p38 (Mus musculus) (UniProt P47811+O08911+Q9WUI1+Q9Z1B7); assay: Inhibition of LPS-stimulated p38 MAPK phosphorylation in mouse RAW264.7 cells at 5 to 20 uM pretreated for 1 hr followed by LPS stimulation and measured after 4 hrs by Western blot analysis; type: cell-based; procedure, shortened: as §1
[3] = organism: Mus musculus; assay: Inhibition of LPS-stimulated NFkappaB activation in mouse RAW blue cells assessed as reduction in SEAP protein expression at 0.1 to 20 uM pretreated for 1 hr followed by LPS stimulation and measured after 24 hrs by reporter gene assay; type: cell-based
Procedure, shortened: (§2)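 RAW-Blue NF-κB–SEAP reporter cells were pretreated for 1 h with compound (0.1–20 µM), dexamethasone 1 µM or DMSO vehicle, then given LPS 25 ng/mL for 24 h. SEAP activity in the supernatant was read with LPS-treated 0.02% DMSO cells set as 100%. Mean ± SEM, n = 4.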

[4] = biological target: RAC-alpha serine/threonine-protein kinase (Mus musculus) (UniProt P31750); assay: Inhibition of LPS-stimulated AKT phosphorylation in mouse RAW264.7 cells at 5 to 20 uM pretreated for 1 hr followed by LPS stimulation and measured after 4 hrs by Western blot analysis; type: cell-based; procedure, shortened: as §1
[5] = biological target: Mitogen-activated protein kinase 1 and 3 (ERK2 and ERK1) (Mus musculus) (UniProt P63085+Q63844); assay: Inhibition of LPS-stimulated ERK1/2 phosphorylation in mouse RAW264.7 cells at 5 to 20 uM pretreated for 1 hr followed by LPS stimulation and measured after 4 hrs by Western blot analysis; type: cell-based; procedure, shortened: as §1
[6] = test system: RAW264.7; assay: Anti-inflammatory activity in mouse RAW264.7 cells assessed as inhibition of LPS-induced IL-6 production at 20 uM pretreated for 1 hr followed by LPS stimulation and measured after 18 hrs by ELISA relative to control; type: functional; set-up: scale not given: the % may be the effect or the level left
Procedure, shortened: (§3)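 DMSO stocks (100 mM) were tested at 0.1, 1, 5 and 20 µM on LPS-stimulated RAW264.7 cells, with dexamethasone 1 µM as positive control. Secreted TNF-α or IL-6 was normalized to the percentage of viable LPS-stimulated cells at each concentration. Mean of three separate experiments, each in triplicate.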

[7] = biological target: Transcription factor p65 (Mus musculus) (UniProt Q04207); assay: Inhibition of LPS-stimulated NFkappaB activation in mouse RAW264.7 cells assessed as blockade of p65 NFkappaB nuclear translocation at 20 uM pretreated for 1 hr followed by LPS stimulation and measured after 4 hrs by Western blot analysis; type: cell-based
Procedure, shortened: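 After compound at 20 µM or vehicle with LPS 25 ng/mL for 4 h, cytoplasmic and nuclear fractions were blotted for p65. TBP (nuclear) and GAPDH (cytoplasmic) served as loading controls. Nuclear p65 was quantified by band intensity, mean ± SEM, n = 4.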

[8] = test system: RAW264.7; assay: Anti-inflammatory activity in mouse RAW264.7 cells assessed as inhibition of LPS-induced IL-6 production at 1 uM pretreated for 1 hr followed by LPS stimulation and measured after 18 hrs by ELISA relative to control; type: functional; set-up: scale not given: the % may be the effect or the level left; procedure, shortened: as §3
[9] = biological target: Transcription factor p65 (Mus musculus) (UniProt Q04207); assay: Effect on p65 subunit NFkappaB phosphorylation in mouse RAW264.7 cells at 5 to 20 uM pretreated for 1 hr followed by LPS stimulation and measured after 4 hrs by Western blot analysis; type: cell-based
Procedure, shortened: (§4)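 Whole-cell lysates from RAW264.7 cells given compound (5–20 µM) or vehicle and LPS 25 ng/mL for 4 h. Phosphorylated and total p65 were immunoblotted and bands quantified densitometrically. Mean ± SEM, n = 4, compared with 0.02% DMSO cells.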

[10] = test system: RAW264.7; assay: Anti-inflammatory activity in mouse RAW264.7 cells assessed as inhibition of LPS-induced IL-6 mRNA expression pretreated for 1 hr followed by LPS stimulation and measured after 4 hrs by RT-PCR analysis; type: functional, cell-based
Procedure, shortened: (§5)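 RAW264.7 cells were exposed to compound (1, 5, 20 µM), dexamethasone 1 µM or 0.02% DMSO vehicle, then stimulated with LPS 25 ng/mL for 4 h. Total RNA was isolated and analysed by real-time PCR. mRNA was normalized to β-actin and expressed relative to unstimulated control cells. Mean ± SEM, n = 4.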

[11] = test system: RAW264.7; assay: Anti-inflammatory activity in mouse RAW264.7 cells assessed as inhibition of LPS-induced MCP-1 mRNA expression pretreated for 1 hr followed by LPS stimulation and measured after 4 hrs by RT-PCR analysis; type: functional, cell-based; procedure, shortened: as §5
[12] = test system: RAW264.7; assay: Anti-inflammatory activity in mouse RAW264.7 cells assessed as inhibition of LPS-induced IL-6 production at 5 uM pretreated for 1 hr followed by LPS stimulation and measured after 18 hrs by ELISA relative to control; type: functional; set-up: scale not given: the % may be the effect or the level left; procedure, shortened: as §3
[13] = biological target: RAC-alpha serine/threonine-protein kinase (Mus musculus) (UniProt P31750); assay: Inhibition of LPS-stimulated AKT phosphorylation in mouse RAW264.7 cells pretreated for 1 hr followed by LPS stimulation and measured after 4 hrs by Western blot analysis; type: cell-based; procedure, shortened: as §1
[14] = test system: RAW264.7; assay: Anti-inflammatory activity in mouse RAW264.7 cells assessed as inhibition of LPS-induced TNFalpha production at 1 uM pretreated for 1 hr followed by LPS stimulation and measured after 18 hrs by ELISA relative to control; type: functional; set-up: scale not given: the % may be the effect or the level left; procedure, shortened: as §3
[15] = test system: RAW264.7; assay: Anti-inflammatory activity in mouse RAW264.7 cells assessed as inhibition of LPS-induced TNFalpha production at 20 uM pretreated for 1 hr followed by LPS stimulation and measured after 18 hrs by ELISA relative to control; type: functional; set-up: scale not given: the % may be the effect or the level left; procedure, shortened: as §3
[16] = test system: RAW264.7; assay: Anti-inflammatory activity against mouse RAW264.7 cells assessed as inhibition of LPS-stimulated NO production pretreated for 1 hr followed by LPS stimulation and measured after 24 hrs by Griess reagent based assay; type: functional, cell-based
[17] = Cytotoxicity against mouse RAW264.7 cells assessed as cell viability at 1 uM incubated for 18 hrs by celltiter-glo luminescent assay relative to control; type: cell-based; settings: read-out: Activity
Procedure, shortened: (§6)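 Non-stimulated RAW264.7 cells were exposed to 0.1, 1, 5 and 20 µM compound from 100 mM DMSO stocks. Percent viability is the mean of three separate experiments with triplicate samples.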

[18] = Cytotoxicity against mouse RAW264.7 cells assessed as cell viability at 20 uM incubated for 18 hrs by celltiter-glo luminescent assay relative to control; type: cell-based; settings: read-out: Activity; procedure, shortened: as §6
[19] = organism: Mus musculus; assay: Inhibition of LPS-stimulated NFkappaB activation in mouse RAW blue cells assessed as reduction in SEAP protein expression pretreated for 1 hr followed by LPS stimulation and measured after 24 hrs by reporter gene assay; type: cell-based; procedure, shortened: as §2
[20] = test system: RAW264.7; assay: Anti-inflammatory activity in mouse RAW264.7 cells assessed as inhibition of LPS-induced iNOS mRNA expression pretreated for 1 hr followed by LPS stimulation and measured after 4 hrs by RT-PCR analysis; type: functional, cell-based; procedure, shortened: as §5
[21] = test system: RAW264.7; assay: Anti-inflammatory activity in mouse RAW264.7 cells assessed as inhibition of LPS-induced IL-6 production at 0.1 uM pretreated for 1 hr followed by LPS stimulation and measured after 18 hrs by ELISA relative to control; type: functional; set-up: scale not given: the % may be the effect or the level left; procedure, shortened: as §3
[22] = test system: RAW264.7; assay: Anti-inflammatory activity in mouse RAW264.7 cells assessed as inhibition of LPS-induced IL-1beta mRNA expression pretreated for 1 hr followed by LPS stimulation and measured after 4 hrs by RT-PCR analysis; type: functional, cell-based; procedure, shortened: as §5
[23] = biological target: Transcription factor p65 (Mus musculus) (UniProt Q04207); assay: Effect on total p65 NFkappaB subunit protein level in mouse RAW264.7 cells at 5 to 20 uM pretreated for 1 hr followed by LPS stimulation and measured after 4 hrs by Western blot analysis; type: cell-based; procedure, shortened: as §4
[24] = test system: RAW264.7; assay: Anti-inflammatory activity in mouse RAW264.7 cells assessed as inhibition of LPS-induced TNFalpha production at 0.1 uM pretreated for 1 hr followed by LPS stimulation and measured after 18 hrs by ELISA relative to control; type: functional; set-up: scale not given: the % may be the effect or the level left; procedure, shortened: as §3
[25] = test system: RAW264.7; assay: Anti-inflammatory activity in mouse RAW264.7 cells assessed as inhibition of LPS-induced TNFalpha production at 5 uM pretreated for 1 hr followed by LPS stimulation and measured after 18 hrs by ELISA relative to control; type: functional; set-up: scale not given: the % may be the effect or the level left; procedure, shortened: as §3
[26] = Cytotoxicity against mouse RAW264.7 cells assessed as cell viability at 0.1 uM incubated for 18 hrs by celltiter-glo luminescent assay relative to control; type: cell-based; settings: read-out: Activity; procedure, shortened: as §6
[27] = test system: RAW264.7; assay: Anti-inflammatory activity in mouse RAW264.7 cells assessed as inhibition of LPS-induced TNF-alpha mRNA expression pretreated for 1 hr followed by LPS stimulation and measured after 4 hrs by RT-PCR analysis; type: functional, cell-based; procedure, shortened: as §5
[28] = Cytotoxicity against mouse RAW264.7 cells assessed as cell viability at 5 uM incubated for 18 hrs by celltiter-glo luminescent assay relative to control; type: cell-based; settings: read-out: Activity; procedure, shortened: as §6

Transcription factor p65 (Mus musculus), sequence (Q04207 whole entry): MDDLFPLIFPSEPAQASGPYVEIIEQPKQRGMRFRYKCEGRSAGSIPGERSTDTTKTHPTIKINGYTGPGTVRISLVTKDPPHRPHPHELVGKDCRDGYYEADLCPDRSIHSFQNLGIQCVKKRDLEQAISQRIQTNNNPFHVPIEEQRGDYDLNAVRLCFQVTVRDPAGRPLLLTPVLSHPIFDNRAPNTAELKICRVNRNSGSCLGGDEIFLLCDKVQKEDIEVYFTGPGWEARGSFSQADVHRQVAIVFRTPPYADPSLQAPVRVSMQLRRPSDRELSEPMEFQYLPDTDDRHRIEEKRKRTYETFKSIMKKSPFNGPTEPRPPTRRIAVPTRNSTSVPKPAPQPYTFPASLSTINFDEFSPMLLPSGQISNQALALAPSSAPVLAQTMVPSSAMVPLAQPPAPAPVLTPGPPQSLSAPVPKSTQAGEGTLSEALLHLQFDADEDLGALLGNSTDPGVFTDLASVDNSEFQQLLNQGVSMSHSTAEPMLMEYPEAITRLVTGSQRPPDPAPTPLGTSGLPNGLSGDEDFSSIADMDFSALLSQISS
Mitogen-activated protein kinase 1 and 3 (ERK2 and ERK1) (Mus musculus), sequence (P63085 whole entry, looked up): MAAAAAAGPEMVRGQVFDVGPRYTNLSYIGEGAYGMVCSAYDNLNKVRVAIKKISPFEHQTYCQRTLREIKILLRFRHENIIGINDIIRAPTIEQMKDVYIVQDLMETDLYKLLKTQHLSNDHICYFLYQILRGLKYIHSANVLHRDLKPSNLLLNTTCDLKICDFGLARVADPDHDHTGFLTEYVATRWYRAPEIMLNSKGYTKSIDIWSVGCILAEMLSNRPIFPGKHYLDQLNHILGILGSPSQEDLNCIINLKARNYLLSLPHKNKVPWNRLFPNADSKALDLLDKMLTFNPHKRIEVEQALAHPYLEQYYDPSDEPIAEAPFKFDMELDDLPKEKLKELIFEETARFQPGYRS
Mitogen-activated protein kinase 1 and 3 (ERK2 and ERK1) (Mus musculus), sequence (Q63844 whole entry, looked up): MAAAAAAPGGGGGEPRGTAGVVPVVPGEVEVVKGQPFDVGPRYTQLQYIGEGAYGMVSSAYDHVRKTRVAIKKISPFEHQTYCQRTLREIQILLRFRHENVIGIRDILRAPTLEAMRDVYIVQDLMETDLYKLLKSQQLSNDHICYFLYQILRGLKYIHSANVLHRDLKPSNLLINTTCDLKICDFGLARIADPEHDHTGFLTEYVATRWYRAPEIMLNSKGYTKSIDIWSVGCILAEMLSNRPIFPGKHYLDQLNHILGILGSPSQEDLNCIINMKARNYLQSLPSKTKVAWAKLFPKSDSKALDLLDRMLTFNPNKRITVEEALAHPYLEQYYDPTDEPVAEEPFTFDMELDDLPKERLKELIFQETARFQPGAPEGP
RAC-alpha serine/threonine-protein kinase (Mus musculus), sequence (P31750 whole entry): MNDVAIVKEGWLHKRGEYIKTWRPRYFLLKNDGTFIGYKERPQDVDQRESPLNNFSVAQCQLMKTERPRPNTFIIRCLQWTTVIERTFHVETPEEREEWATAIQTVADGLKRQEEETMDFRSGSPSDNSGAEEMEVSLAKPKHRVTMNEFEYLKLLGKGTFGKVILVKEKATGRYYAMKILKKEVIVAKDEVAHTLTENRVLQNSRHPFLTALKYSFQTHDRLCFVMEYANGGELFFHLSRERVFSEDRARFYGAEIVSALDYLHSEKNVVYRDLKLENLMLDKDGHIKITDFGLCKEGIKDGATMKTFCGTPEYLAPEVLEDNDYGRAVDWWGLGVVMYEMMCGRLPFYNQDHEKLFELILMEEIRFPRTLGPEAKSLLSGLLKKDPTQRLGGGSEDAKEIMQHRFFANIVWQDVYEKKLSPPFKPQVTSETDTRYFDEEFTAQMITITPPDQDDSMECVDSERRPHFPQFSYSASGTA

Compound: C=C1CC[C@@H]2[C@](C)(CO)[C@H](O)CC[C@@]2(C)[C@@H]1C/C=C1/C(=O)OC[C@H]1O
- inhibition [1]: Active
- inhibition [2]: Active
- inhibition [3]: inactive
- inhibition [4]: Active
- inhibition [5]: Active

Compound: C=C1CC[C@H]2C(C)(C)CCC[C@]2(C)[C@H]1C/C=C1/C(=O)OC[C@H]1O
- Activity [6]: 10.8%
- inhibition [7]: Active
- Activity [8]: 68.1%
- Activity [9]: inactive
- inhibition [10]: Dose-dependent effect
- inhibition [1]: inactive
- inhibition [11]: Dose-dependent effect
- Activity [12]: 40%
- inhibition [13]: Dose-dependent effect
- Activity [14]: 63.4%
- Activity [15]: 1.7%
- IC50 [16]: 3.91 µM
- inhibition [16]: Dose-dependent effect
- viability at 18 h, 1 µM [17]: 95.6%
- viability at 18 h, 20 µM [18]: 53.7%
- inhibition [19]: Dose-dependent effect
- inhibition [20]: Dose-dependent effect
- inhibition [2]: inactive
- Activity [21]: 99.2%
- inhibition [22]: Dose-dependent effect
- Activity [23]: inactive
- Activity [24]: 99.3%
- Activity [25]: 19.2%
- viability at 18 h, 0.1 µM [26]: 103%
- inhibition [27]: Dose-dependent effect
- viability at 18 h, 5 µM [28]: 82.7%
- inhibition [5]: inactive

Compound: C=C1CC[C@H]2C(C)(C)CCC[C@]2(C)[C@H]1/C=C/C1=CCOC1=O [VILLOSIN]
- Activity [6]: 170.1%
- Activity [8]: 87.6%
- Activity [12]: 101.5%
- Activity [14]: 86.6%
- Activity [15]: 133.5%
- viability at 18 h, 1 µM [17]: 105%
- viability at 18 h, 20 µM [18]: 59%
- Activity [21]: 98.4%
- Activity [24]: 80.4%
- Activity [25]: 74.6%
- viability at 18 h, 0.1 µM [26]: 104%
- viability at 18 h, 5 µM [28]: 103%

Compound: C=C1CC[C@H]2C(C)(C)CCC[C@]2(C)[C@H]1C/C=C1/CCOC1=O
- Activity [6]: 64.8%
- Activity [8]: 94.1%
- Activity [12]: 85.6%
- Activity [14]: 81.8%
- Activity [15]: 48%
- viability at 18 h, 1 µM [17]: 101%
- viability at 18 h, 20 µM [18]: 85%
- Activity [21]: 101.5%
- Activity [24]: 99.8%
- Activity [25]: 69.9%
- viability at 18 h, 0.1 µM [26]: 103%
- viability at 18 h, 5 µM [28]: 95.4%
